Assay results: ChEMBL document CHEMBL1149075, “Synthesis and evaluation of alkoxy-phenylamides and alkoxy-phenylimidazoles as potent sphingosine-1-phosphate receptor subtype-1 agonists” (Bioorg Med Chem Lett, 2009)

What was measured:
[1] = biological target: T1, Sphingosine 1-phosphate receptor 1 (Homo sapiens, UniProt P21453); experiment: Displacement of [33P]sphingosine-1-phosphate from human S1P1 receptor
[2] = biological target: T2, Sphingosine 1-phosphate receptor 3 (Homo sapiens, UniProt Q99500); experiment: Displacement of [33P]sphingosine-1-phosphate from human S1P3 receptor
T2 sequence (Q99500 whole entry): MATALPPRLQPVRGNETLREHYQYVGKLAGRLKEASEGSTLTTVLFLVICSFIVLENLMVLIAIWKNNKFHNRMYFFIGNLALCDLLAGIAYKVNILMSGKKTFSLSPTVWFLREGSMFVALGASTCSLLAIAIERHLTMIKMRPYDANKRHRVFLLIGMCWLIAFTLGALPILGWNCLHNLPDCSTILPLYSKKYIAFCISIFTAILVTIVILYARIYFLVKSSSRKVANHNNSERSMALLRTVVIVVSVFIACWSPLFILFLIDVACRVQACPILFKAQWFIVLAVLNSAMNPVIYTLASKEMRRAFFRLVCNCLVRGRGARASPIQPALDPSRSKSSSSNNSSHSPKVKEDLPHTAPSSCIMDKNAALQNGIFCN

[3] = biological target: T3, Sphingosine 1-phosphate receptor 4 (Homo sapiens, UniProt O95977); experiment: Displacement of [33P]sphingosine-1-phosphate from human S1P4 receptor
T3 sequence (O95977 whole entry): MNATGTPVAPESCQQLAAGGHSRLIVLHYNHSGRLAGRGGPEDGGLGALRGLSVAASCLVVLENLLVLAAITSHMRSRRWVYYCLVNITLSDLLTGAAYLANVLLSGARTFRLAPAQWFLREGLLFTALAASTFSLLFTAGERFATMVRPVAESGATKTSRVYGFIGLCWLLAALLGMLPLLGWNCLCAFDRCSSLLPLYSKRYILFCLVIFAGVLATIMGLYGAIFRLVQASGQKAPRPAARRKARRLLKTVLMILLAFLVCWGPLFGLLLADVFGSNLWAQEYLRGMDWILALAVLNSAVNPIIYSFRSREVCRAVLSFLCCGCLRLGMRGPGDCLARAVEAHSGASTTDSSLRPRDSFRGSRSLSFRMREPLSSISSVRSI

[4] = biological target: T1, Sphingosine 1-phosphate receptor 1; experiment: Agonist activity at human S1P1 receptor assessed as stimulation of [35S]GTPgammaS binding; format: functional
[5] = biological target: T2, Sphingosine 1-phosphate receptor 3; experiment: Agonist activity at human S1P3 receptor assessed as stimulation of [35S]GTPgammaS binding; format: functional
Mus musculus [6] = experiment: Immunomodulatory activity in C57BL/6 mouse assessed as lymphopenia at 10 mg/kg, po after 6 hrs by complete blood count analysis; format: functional
How it was run: (§1)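 Mice dosed orally with compound in 3% BSA vehicle; vehicle-only control group. Doses 0.3–10 mg/kg. At 6 h, isoflurane anesthesia, about 250 µl retro-orbital blood collected into EDTA tubes, mixed with anticoagulant, kept on tilt table, then complete blood count. Percent lymphopenia reported.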

[7] = biological target: Sphingosine 1-phosphate receptor 5 (Homo sapiens, UniProt Q9H228); experiment: Displacement of [33P]sphingosine-1-phosphate from human S1P5 receptor
Sphingosine 1-phosphate receptor 5, sequence (Q9H228 whole entry): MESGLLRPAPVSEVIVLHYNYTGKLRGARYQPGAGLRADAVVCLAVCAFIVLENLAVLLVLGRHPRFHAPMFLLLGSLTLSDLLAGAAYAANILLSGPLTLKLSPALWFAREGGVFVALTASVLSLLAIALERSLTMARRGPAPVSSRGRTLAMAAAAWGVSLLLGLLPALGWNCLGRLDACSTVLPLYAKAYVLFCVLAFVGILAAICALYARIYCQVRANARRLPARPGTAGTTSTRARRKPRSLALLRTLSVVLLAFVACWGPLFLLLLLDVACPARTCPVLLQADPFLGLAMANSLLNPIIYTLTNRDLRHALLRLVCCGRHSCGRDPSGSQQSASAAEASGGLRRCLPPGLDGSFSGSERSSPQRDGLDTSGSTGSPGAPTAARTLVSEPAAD

Homo sapiens [8] = species: Homo sapiens; experiment: Ratio of IC50 for human S1P3 receptor to IC50 for human S1P1 receptor
Homo sapiens [9] = species: Homo sapiens; experiment: Ratio of EC50 for human S1P3 receptor to EC50 for human S1P1 receptor
Mus musculus [10] = experiment: Immunomodulatory activity in po dosed C57BL/6 mouse assessed as lymphopenia after 6 hrs by complete blood count analysis; format: functional, organism-based; how it was run: as §1

T1 sequence (P21453 whole entry): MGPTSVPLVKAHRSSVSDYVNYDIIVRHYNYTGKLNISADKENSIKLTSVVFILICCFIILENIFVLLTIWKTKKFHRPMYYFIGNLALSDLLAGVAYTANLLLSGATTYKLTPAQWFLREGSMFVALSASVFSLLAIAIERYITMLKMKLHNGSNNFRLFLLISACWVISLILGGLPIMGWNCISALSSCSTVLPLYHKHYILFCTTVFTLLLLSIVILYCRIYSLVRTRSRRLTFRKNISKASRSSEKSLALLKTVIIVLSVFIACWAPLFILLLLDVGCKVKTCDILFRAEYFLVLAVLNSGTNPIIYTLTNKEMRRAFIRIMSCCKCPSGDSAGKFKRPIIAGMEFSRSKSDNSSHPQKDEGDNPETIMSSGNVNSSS

Row | SMILES | IC50 [1] [nM] | IC50 [2] [nM] | IC50 [3] [nM] | EC50 [4] [nM] | EC50 [5] [nM] | Activity (Mus musculus [6]) [%] | IC50 [7] [nM] | Ratio IC50 (Homo sapiens [8]) | Ratio EC50 (Homo sapiens [9]) | Activity (Mus musculus [10])
1 | CCCCCCCCCCCCC/C=C/[C@@H](O)[C@@H](N)COP(=O)(O)O | 0.47 | 0.66 | 2.4 | 7.9 | 3 |  |  |  |  | 
2 | CCCCCCCCOc1ccc(NC(=O)[C@@](C)(N)CO)c(F)c1 |  |  |  |  |  | 66 |  |  |  | 
3 | CCCCCCCCOc1ccc(-c2c[nH]c([C@@](C)(N)CO)n2)cc1F |  |  |  |  |  | 70 |  |  |  | 
4 | CCCCCCCCOc1ccc(NC(=O)[C@@](C)(N)COP(=O)(O)O)cc1F | 0.14 | 5.9 | 3.5 | 1.1 | 10.1 |  | 6.9 | 42 | 9.2 | 
5 | CCCCCCCCOc1ccc(NC(=O)[C@@](C)(N)CO)cc1F |  |  |  |  |  | 65 |  |  |  | 
6 | CCCCCCCCOc1ccc(NC(=O)[C@@](C)(N)COP(=O)(O)O)cc1 | 0.73 | 5.9 | 4 | 2.4 | 16.3 |  | 8.8 | 8.1 | 6.9 | 
7 | CCCCCCCCOc1ccc(-c2c[nH]c([C@@](C)(N)CO)n2)cc1 |  |  |  |  |  | 83 |  |  |  | 
8 | CCCCCCCOc1ccc(NC(=O)[C@@](C)(N)CO)cc1 |  |  |  |  |  | 72 |  |  |  | 
9 | CCCCCCCCOc1ccc(-c2c[nH]c([C@@](C)(N)COP(=O)(O)O)n2)cc1F | 0.35 | 5.8 | 1.9 | 0.45 | 10.8 |  | 1.1 | 16.5 | 24 | 
10 | CCCCCCCCOc1ccc(-c2c[nH]c([C@@](C)(N)COP(=O)(O)O)n2)cc1 | 0.26 | 5.3 | 1.1 | 0.55 | 14.8 |  | 1.4 | 20.3 | 26.9 | 
11 | CCCCCCCCOc1ccc(-c2c[nH]c([C@@](C)(N)CO)n2)c(F)c1 |  |  |  |  |  | 81 |  |  |  | 
12 | CCCCCCCCOc1ccc(NC(=O)[C@@](C)(N)COP(=O)(O)O)c(F)c1 | 0.35 | 3.6 | 1.8 | 2.1 | 9.8 |  | 3.2 | 10.2 | 4.7 | 
13 | CCCCCCCCOc1ccc(NC(=O)[C@@](C)(N)CO)cc1 |  |  |  |  |  | 78 |  |  |  | Dose-dependent effect
14 | CCCCCCCCc1ccc(NC(=O)[C@@](C)(N)CO)cc1 |  |  |  |  |  | 36 |  |  |  | 
15 | CCCCCCCOc1ccc(-c2c[nH]c([C@@](C)(N)CO)n2)cc1 |  |  |  |  |  | 74 |  |  |  | 
